ChEMBL document CHEMBL1250426, “Structure-activity relationship of brominated 3-alkyl-5-methylene-2(5H)-furanones and alkylmaleic anhydrides as inhibitors of Salmonella biofilm formation and quorum sensing regulated bioluminescence in Vibrio harveyi” (Bioorg Med Chem, 2010)
Activity calls are given as the source filed them. The calls are words filed in the database; no cut-off is given here.

Assays:
[1] = Inhibition of quorum sensing regulated bioluminescence in wild type Vibrio harveyi BB120 after 5 hrs by luminescence assay
Method in brief: (§1)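 Twofold compound dilutions in LM broth; OD600-adjusted (0.4) AB-grown overnight culture diluted 1:100 in Luria-Marine broth, 200 µl per well. Incubated 5 h at 30 °C with aeration; luminescence imaged by CCD camera. IC50 = concentration inhibiting luminescence by 50%, fitted from gradients in 2–3 independent experiments (2–3 repeats each); top concentration 1000 µM.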

[2] = test system: Salmonella typhimurium; assay: Antimicrobial activity against Salmonella Typhimurium ATCC 14028 assessed as effect on planktonic growth at 100 uM after 36 hrs by microtiter plate assay; assay type: functional, organism-based; conditions: Salmonella enterica subsp. enterica serovar Typhimurium
Method in brief: (§2)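 Overnight LB culture diluted 1:200 in TSB 1/20; 300 µl per well; compound serial dilutions made in EtOH, 3 µl added per well in triplicate; solvent-only controls in three- or fourfold. Incubated at 16 °C for at least 36 h with continuous shaking in Bioscreen reader; OD600 read every 15 min; growth curves compared with untreated controls.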

[3] = test system: Salmonella typhimurium; assay: Antimicrobial activity against Salmonella Typhimurium ATCC 14028 assessed as effect on planktonic growth at 10 uM after 36 hrs by microtiter plate assay; assay type: functional, organism-based; conditions: Salmonella enterica subsp. enterica serovar Typhimurium; method in brief: as §2
[4] = test system: Salmonella typhimurium; assay: Antimicrobial activity against Salmonella Typhimurium ATCC 14028 assessed as inhibition of biofilm formation after 48 hrs using crystal violet staining by microtiter plate assay; assay type: functional, organism-based, Salmonella enterica subsp. enterica serovar Typhimurium; conditions: Salmonella enterica, ATCC 14028, 48 h
Method in brief: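 Peg-lid biofilm assay: overnight LB culture diluted 1:100 into TSB 1/20, ca. 1×10⁶ cells added to twofold compound dilutions, 200 µl total per well. Static incubation 48 h at 16 °C; lid moved to fresh medium with compound after 24 h. IC50 from concentration gradients, 2–3 independent experiments, 2–3 repeats each.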

[5] = test system: Vibrio harveyi; assay: Antimicrobial activity against wild type Vibrio harveyi BB120; assay type: functional
Method in brief: (§3)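 Overnight AB-medium culture, OD600 adjusted to 0.4, diluted 1:100 into Luria-Marine broth and added to twofold compound dilutions in LM broth, 200 µl per well. Incubated 5 h at 30 °C with aeration under breathable seal; growth read as OD600. GIC50 = concentration reducing OD600 by 50%, from gradients in 2–3 independent experiments, 2–3 repeats each; highest concentration tested 1000 µM.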

[6] = test system: Salmonella typhimurium; assay: Antimicrobial activity against Salmonella Typhimurium ATCC 14028 assessed as effect on planktonic growth at 1 uM after 36 hrs by microtiter plate assay; assay type: functional, organism-based; conditions: Salmonella enterica subsp. enterica serovar Typhimurium; method in brief: as §2
[7] = test system: Salmonella typhimurium; assay: Antimicrobial activity against Salmonella Typhimurium ATCC 14028 assessed as effect on planktonic growth at 250 uM after 36 hrs by microtiter plate assay; assay type: functional, organism-based; conditions: Salmonella enterica subsp. enterica serovar Typhimurium; method in brief: as §2
[8] = test system: Vibrio harveyi; assay: Inhibition of quorum sensing regulated bioluminescence in Vibrio harveyi JAF553 luxU H58A linked to Kan mutant quorum sensing after 5 hrs by luminescence assay
Method in brief: (§4)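 Twofold serial dilutions in Luria-Marine broth; overnight culture (grown in AB medium) adjusted to OD600 0.4, diluted 1:100 and added 1:1 to wells (200 µl total). Incubated 5 h at 30 °C with aeration under breathable seal. Luminescence read by CCD camera, OD600 also measured. Luminescence expressed as percentage of untreated control of the same strain.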

[9] = test system: HeLa; assay: Cytotoxicity against human HeLa cells assessed as inhibition of cell proliferation after 4 days by coulter counter assay; assay type: cell-based; conditions: 96 h
Method in brief: (§5)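 Cells suspended at 300,000–500,000 cells/mL; 100 µL added to equal volume of compound dilution in 96-well plates. Incubated at 37 °C for 2 days (L1210, FM3A), 3 days (CEM) or 4 days (HeLa, OST). Cell number counted by Coulter counter; IC50 = concentration inhibiting proliferation by 50%.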

[10] = test system: Vibrio harveyi; assay: Inhibition of quorum sensing regulated bioluminescence in Vibrio harveyi BNL258 harboring hfq::Tn5lacZ mutant quorum sensing after 5 hrs by luminescence assay; method in brief: as §4
[11] = test system: L1210; assay: Cytotoxicity against mouse L1210 cells assessed as inhibition of cell proliferation after 2 days by coulter counter assay; assay type: cell-based; conditions: L1210, 48 h; method in brief: as §5
[12] = test system: Vibrio harveyi; assay: Inhibition of quorum sensing regulated bioluminescence in Vibrio harveyi JAF483 luxO D47A linked to Kan mutant quorum sensing after 5 hrs by luminescence assay; method in brief: as §4
[13] = test system: OST; assay: Cytotoxicity against human thymidine kinase deficient OST cells assessed as inhibition of cell proliferation after 4 days by coulter counter assay; assay type: cell-based; conditions: 96 h; method in brief: as §5
[14] = test system: CCRF-CEM; assay: Cytotoxicity against human CEM cells assessed as inhibition of cell proliferation after 3 days by coulter counter assay; assay type: cell-based; conditions: 72 h; method in brief: as §5
[15] = test system: FM3A; assay: Cytotoxicity against mouse FM3A cells assessed as inhibition of cell proliferation after 2 days by coulter counter assay; assay type: cell-based; conditions: 48 h; method in brief: as §5
[16] = test system: Vibrio harveyi; assay: Antimicrobial activity against wild type Vibrio harveyi BB120 at 1000 uM; assay type: functional, organism-based; method in brief: as §3
[17] = Inhibition of quorum sensing regulated bioluminescence in wild type Vibrio harveyi BB120 at 1000 uM after 5 hrs by luminescence assay; method in brief: as §1

Row | SMILES | IC50 [1] [µM] | Activity [2] | Activity [3] | IC50 [4] [µM] | GI50 [5] [µM] | Activity [6] | Activity [7] | also measured
1 | CCCC(Br)C1=C(Br)/C(=C/Br)OC1=O (stereo unspecified) | 1.18 | Active | inactive | 5.71 | 4.04 | inactive | Active | –
2 | CCCCCCC1=C(Br)C(=O)OC1=O [BROMOHEXYLMALEIC ANHYDRIDE] | 10.6 | inactive | – | 65.9 | 208 | – | inactive | Activity [8]: Active; IC50 [9]: 156 µM; Activity [10]: Active; IC50 [11]: 208 µM; Activity [12]: Active; IC50 [13]: 43 µM; IC50 [14]: 90 µM; IC50 [15]: 243 µM
3 | CCC1=CC(=C(Br)Br)OC1=O | 105 | inactive | inactive | 200 | 325 | – | inactive | –
4 | CC(Br)C1=CC(=C(Br)Br)OC1=O (stereo unspecified) | 0.774 | Active | Active | 1.17 | 3.07 | inactive | Active | –
5 | CCCC(OC(C)=O)C1=C(Br)/C(=C/Br)OC1=O (stereo unspecified) | 50.1 | inactive | inactive | 132 | 147 | inactive | inactive | –
6 | CCCCC1=C(Br)/C(=C/Br)OC1=O | 1.36 | inactive | inactive | 23.1 | 65.3 | – | Active | –
7 | CCCCCCCCCCC1=C(Br)/C(=C/Br)OC1=O | 26.6 | – | – | – | > 300 | – | – | –
8 | CCC1=C(Br)C(=C(Br)Br)OC1=O | 1.15 | inactive | inactive | 57.5 | 2.26 | – | – | –
9 | CCCCCCC1=C/C(=C/Br)OC1=O | – | – | – | > 1000 | – | – | – | –
10 | CCCC(Br)C1=CC(=C(Br)Br)OC1=O (stereo unspecified) | 0.2 | Active | inactive | 1.31 | 1.07 | inactive | Active | –
11 | CC(=O)OC(C)C1=C(Br)C(=C(Br)Br)OC1=O (stereo unspecified) | 6.31 | inactive | inactive | 7.29 | 25.4 | inactive | Active | –
12 | CCCCC1=CC(=C(Br)Br)OC1=O | 18.9 | – | – | 148 | 141 | – | – | –
13 | CCCCCCCCC1=C(Br)/C(=C/Br)OC1=O | 3.41 | – | – | – | 267 | – | – | –
14 | CC(Br)C1=C(Br)C(=C(Br)Br)OC1=O (stereo unspecified) | 2.76 | inactive | inactive | 4.09 | 9.74 | inactive | inactive | –
15 | C=C1OC(=O)C(CCCCCC)=C1Br | 1.36 | Active | inactive | 19.4 | 36.3 | – | Active | Activity [8]: Active; IC50 [9]: 48 µM; Activity [10]: Active; IC50 [11]: 8.5 µM; Activity [12]: Active; IC50 [13]: 2 µM; IC50 [14]: 7.5 µM; IC50 [15]: 16 µM
16 | O=C1C=CC(=C(Br)Br)O1 | 2.88 | – | – | – | 25.5 | – | – | –
17 | CC(Br)C1=C(Br)/C(=C/Br)OC1=O (stereo unspecified) | 6.34 | Active | inactive | 4.5 | 16.1 | inactive | Active | –
18 | O=C1C=C(Br)/C(=C/Br)O1 | 2.71 | – | – | – | 3.16 | – | – | –
19 | O=C1C=C/C(=C/Br)O1 | 4.07 | – | – | – | 15.7 | – | – | –
20 | CCCCCCC1=CC(=C(Br)Br)OC1=O | 84 | – | – | 160 | 197 | – | – | –
21 | CCCCCCC1=CC(=O)OC1=O | 97.8 | – | – | > 1000 | 640 | – | – | –
22 | CCCCCCCCCCCCC1=C(Br)/C(=C/Br)OC1=O | – | – | – | – | – | – | – | GI50 [16]: inactive; IC50 [17]: Not Active
23 | CCCCCC(Br)C1=C(Br)/C(=C/Br)OC1=O (stereo unspecified) | 5.21 | inactive | inactive | 3.23 | 7.27 | inactive | inactive | –
24 | CC(=O)OC(C)C1=CC(=C(Br)Br)OC1=O (stereo unspecified) | – | inactive | inactive | 162 | – | inactive | inactive | –
25 | CCCCCCC1=C(Br)/C(=C/Br)OC1=O | 11.9 | inactive | inactive | 10.7 | 34 | – | Active | –
26 | CCC1=C(Br)/C(=C/Br)OC1=O | 9.27 | inactive | inactive | 17.9 | 10.8 | – | Active | IC50 [9]: 39 µM; IC50 [11]: 284 µM; IC50 [13]: 6.3 µM; IC50 [14]: 208 µM; IC50 [15]: > 500 µM
27 | CCCCC1=C(Br)C(=C(Br)Br)OC1=O | 14.4 | – | – | – | 20.5 | – | – | –
